UHRF1 MBD2 ctr: UHRF1 methyl-DNA binding inhibition | Q96T88 | UHRF1 binding to methylated oligo, TR-FRET | inhibition, % at 4.4 µM | 370,000 compounds, 0.75% hits | AID 687016; in the data active = inhibition above about 21%;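 also: UHRF1 SRA domain binding a hemimethylated CpG hairpin DNA probe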
Casp6 inh: caspase-6 (human) enzyme inhibition; purified caspase-6, Z-VEID-R110 cleavage fluorescence; inhibition, % at 12.5 µM; P55212; 350,000 compounds, 0.53% hits;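 active = mean inhibition across replicates at least about 35%, with every replicate also reaching that limit, limit read from the data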
Target sequence (P55212 24-179 limits assumed): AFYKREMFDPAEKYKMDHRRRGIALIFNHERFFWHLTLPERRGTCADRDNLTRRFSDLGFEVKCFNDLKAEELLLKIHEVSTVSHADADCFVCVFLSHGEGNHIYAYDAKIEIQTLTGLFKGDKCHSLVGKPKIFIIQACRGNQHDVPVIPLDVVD
Target sequence (P55212 194-293 limits assumed): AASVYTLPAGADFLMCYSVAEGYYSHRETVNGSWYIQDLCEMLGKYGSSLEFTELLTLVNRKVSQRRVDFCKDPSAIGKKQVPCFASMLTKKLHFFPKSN
MBD2 inh: blocks human MBD2 binding to methylated DNA; TR-FRET, MBD2 binding to methylated oligonucleotide; inhibition, % at 4.4 µM; 370,000 compounds, 0.31% hits; AID 686964; in the data active = inhibition above about 13%
TDP2 inh: TDP2 (human) inhibition, absorbance primary screen; O95551; recombinant TDP2, T5PNP hydrolysis, p-nitrophenol absorbance 415 nm; inhibition, % at 12.8 µM; 370,000 compounds, 0.34% hits; AID 720702;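 active = inhibition above the mean of all tested compounds plus 3 SD, set per campaign, cut at about 25% in these data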
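System – recombinant human TDP2 · Quantity – TDP2 enzyme at 120 nM final · Doses – single concentration, 12.8 µM nominal, with 1% DMSO · Incubation – 2 h at 37 °C · Measured by – epi absorbance of p-nitrophenol freed from T5PNP by hydrolysis · Read-out – % inhibition relative to enzyme-containing and enzyme-free wells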
LEDGF integ inh: blocks HIV-1 LEDGF/p75-dependent DNA integration; 370,000 compounds, 0.64% hits; TR-FRET IN-LEDGF/p75 DNA integration, Eu/Cy5; inhibition, % at 3.7 µM; AID 743269;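 active = inhibition above the screen-wide mean plus 3 SD, cut at about 13% in these data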;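 also: signal is the Cy5 over europium emission ratio at 671 and 618 nm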
NSD2 HMT inh: NSD2 (human) methyltransferase inhibition; O96028; AID 743445; NSD2 peptide methylation, AlphaScreen, 120 min; inhibition, % at 12.5 µM; 310,000 compounds, 0.54% hits; in the data active = inhibition above about 50%
UHRF1 DNA bind: UHRF1 methyl-oligo binding inhibition as MBD2 counter-screen | shares compounds with MBD2 inh | UHRF1 binding to methylated oligonucleotide, TR-FRET | inhibition, % at 4.4 µM | 1,000 compounds, 25% hits | AID 720530; in the data active = inhibition above about 21%;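 also: UHRF1 SRA domain binding a labeled hemimethylated CpG hairpin DNA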
MBD2 DBD conf: MBD2-DBD methyl-DNA binding inhibition, TR-FRET confirmation. shares compounds with MBD2 inh. TR-FRET MBD2-DBD binding to methylated oligonucleotide. inhibition, % at 4.4 µM. 1,000 compounds, 26% hits. AID 720531
CASP1 counter: blocks human caspase-1 in a selectivity counter-screen; shares compounds with Casp6 inh; purified caspase-1, Z-YVAD-R110 cleavage fluorescence; activity change, negative = inhibition, % at 35 µM; 100 tested, under 10 active; AID 743289;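 active = compounds lowering fluorescence whose fitted half-maximal concentration is no more than twice their top tested dose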
TDP2 confirm: confirmation of human TDP2 inhibitors | shares compounds with TDP2 inh | recombinant human TDP2, absorbance read-out | inhibition, % at 12.8 µM | 1,100 compounds, 22% hits | AID 743263; in the data active = inhibition above about 25%
IN multimer up: activates HIV-1 integrase multimerization in LEDGF counter-screen; TR-FRET HIV-1 integrase multimerization, biochemical; shares compounds with LEDGF integ inh; activation, % at 7.7 µM; 2,000 compounds, 17% hits; in the data active = activation above about 8.9%
TR-FRET interf: counter-screen for LEDGF/p75 integration inhibitors: TR-FRET optical interference. shares compounds with LEDGF integ inh. TR-FRET optical interference counterscreen, HIV-1 IN multimerization. inhibition, % at 7.7 µM. 2,000 tested, under 10 active;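 active = inhibition above the mean over all tested compounds plus 3 SD, which no compound reached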
LEDGF integ conf: confirmation of HIV-1 LEDGF/p75-dependent integration inhibitors; shares compounds with LEDGF integ inh; TR-FRET LEDGF/p75-dependent HIV-1 integration, biochemical; inhibition, % at 3.7 µM; 2,000 compounds, 36% hits; AID 1053136
Alpha artifact: counter-screen for NSD2 inhibitors: AlphaScreen artifacts; AC35, µM (top dose mostly 10 µM); AID 1053174; AlphaScreen artifact counterscreen, preloaded methylated H4 peptide; 1,500 compounds, 9.4% hits; shares compounds with NSD2 HMT inh; call rule not given here
Hits are given with their value; n = inactive; x = not tested or not shown; + = active, no number. In the library only some 1.8% were active in any assay of this set; here they are far more common. Rule as the data show it, unless noted: active = inhibition above about 14%; inactive = the rest.

SMILES	UHRF1 MBD2 ctr	Casp6 inh	MBD2 inh	TDP2 inh	LEDGF integ inh	NSD2 HMT inh	UHRF1 DNA bind	MBD2 DBD conf	IN multimer up	TR-FRET interf	LEDGF integ conf	Alpha artifact	others
Cc1ccc(S(=O)(=O)N(C)C[C@@H]2Oc3ncc(-c4ccncc4)cc3C(=O)N([C@H](C)CO)C[C@H]2C)cc1	x	n	x	x	x	x	x	x	x	x	x	x
O=C(COC(=O)c1ccc([N+](=O)[O-])o1)Nc1cccc2ccccc12	n	n	n	n	n	n	x	x	x	x	x	x
CCOc1cccc(=O)c2c(C)n(-c3ccc(C(=O)O)cc3)c(C)c12	88	n	31	n	76	93	n	n	n	n	30	n
COc1ccc2c3c(n(C)c2c1)[C@@H](CO)N(C(=O)Cc1ccccc1)CC31CN(C)C1	x	n	x	x	x	x	x	x	x	x	x	x
C=CCOc1ccc(/C=C2\SC(=S)N(NS(=O)(=O)c3ccc(C)cc3)C2=O)cc1	23	x	14	n	n	55	n	n	x	x	x	n
CC(C)NC(=O)N(C)C[C@H]1Oc2ccc(NC(=O)CCN3CCOCC3)cc2CC(=O)N([C@H](C)CO)C[C@@H]1C	x	n	x	x	x	x	x	x	x	x	x	x
CC1=NN(c2cccc(C(=O)O)c2)C(=O)/C1=C\C=C\c1ccco1	94	x	70	n	78	+	94	56	46	n	72	7.2µM
CN(C)c1ccc(C(=O)OCC(=O)N2CCOCC2)cc1	n	n	n	n	n	n	x	x	x	x	x	x
COCC(=O)N(C)C[C@H]1Oc2cc(-c3ccccc3F)ccc2S(=O)(=O)N([C@@H](C)CO)C[C@H]1C	x	n	x	x	x	x	x	x	x	x	x	x
CCCCn1c(NS(=O)(=O)c2ccccc2)c(S(=O)(=O)c2ccc(C)cc2)c2nc3ccccc3nc21	n	98	21	89	23	102	n	14	n	n	73	n	TDP2 confirm=95
Cc1cc2nn(-c3cccc4ccccc34)nc2cc1N	n	x	n	n	n	n	x	x	x	x	x	x
CC(/C=C/c1ccc(C)o1)=C\C(=O)O	n	x	n	n	n	x	x	x	x	x	x	x
Cc1[nH]n(-c2ccccc2)c(=O)c1C(c1ccc(C(=O)O)cc1)c1c(C)[nH]n(-c2ccccc2)c1=O	n	n	20	99	34	57	n	n	n	n	14	n	TDP2 confirm=25
O=C(NCc1ccc2c(c1)OCO2)c1ccc(CS(=O)(=O)c2cccc(C(F)(F)F)c2)o1	n	x	n	n	n	n	x	x	x	x	x	x
O=C(c1cccc(-n2cccc2)c1)N1CCN(S(=O)(=O)c2ccccc2)CC1	56	51	28	n	n	x	x	x	x	x	x	x	CASP1 counter=n
CC1=C/C(=C/N(C)C)C(=O)O1	n	n	n	n	n	n	x	x	x	x	x	x

Screening results: PubChem BioAssay, several laboratories
